# Reference: paper PMC8915966 (Proceedings of the National Academy of Sciences of the …, 2022)
# Where no end group is shown, it is not given here.
# Columns and labels:
# [1] = test system: FITC-LPS binding to RAW 264.7 cells; test: Flow cytometry of FITC-LPS binding to RAW 264.7 cells; type: cell-based; conditions: posttreatment with 40 μM peptide, FITC-LPS 40 μg/mL, 30 min, 4 °C; MFI
# How it was run: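 RAW 264.7 cells (10⁶) were exposed under serum-free conditions at 4 °C for 30 min to test compound (40 μM) or FITC-labelled E. coli O55:B5 LPS (40 μg/mL), given before or after the other. Cells were PBS-washed and surface fluorescence was read by flow cytometry as MFI (%). Three independent experiments, mean ± SEM, one-way ANOVA with Dunnett's test.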
# [2] = test system: ICR mice; test: In vivo toxicity; conditions: for kidney histology, in words: 20 mg/kg, two doses for 3 d, hematoxylin and eosin
# How it was run: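 Female ICR mice, n = 5 per group, received test compound i.p. at a low (5 mg/kg/day for 5 d) or high (20 mg/kg twice per day for 3 d) regimen. Serum creatinine, AST and ALT were measured and compared with controls by one-way ANOVA with Dunnett's test; mean ± SEM.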
# [3] = test system: RAW 264.7 cells; test: Cytotoxicity, WST-8 assay; type: cell-based; conditions: 24 h
# [4] = test system: E. coli K1-infected ICR mice; test: E. coli K1 sepsis mouse model; type: in vivo
# [5] = molecular target: TLR4/MD-2 (Homo sapiens, UniProt O00206+Q9Y6Y9); test: SPR binding to TLR4/MD-2 complex
# [6] = molecular target: TLR4 (Homo sapiens, UniProt O00206); test: SPR binding to TLR4
# [7] = molecular target: T1, MD-2 (Homo sapiens, UniProt Q9Y6Y9); test: SPR binding to MD-2
# T1 sequence (Q9Y6Y9 19-160): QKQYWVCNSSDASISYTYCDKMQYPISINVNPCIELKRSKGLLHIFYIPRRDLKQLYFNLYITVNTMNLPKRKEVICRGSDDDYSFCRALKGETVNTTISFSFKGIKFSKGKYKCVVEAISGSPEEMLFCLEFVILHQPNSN
# [8] = molecular target: MD-2; conditions: read-out: binding affinity of LPS to MD-2; cited from earlier work
# [9] = molecular target: TLR4; conditions: read-out: binding affinity of LPS to TLR4; cited from earlier work
# [10] = molecular target: TLR4/MD-2 complex (human) (UniProt O00206); test: SPR
# [11] = 20 mg/kg i.p. twice per day for 3 d, ICR mice, n = 5
# [12] = 1 mg/kg i.p., E. coli K1 5 × 10^6 CFU/mouse, serum
# TLR4/MD-2 complex (human), sequence (O00206 24-839, one chain of several): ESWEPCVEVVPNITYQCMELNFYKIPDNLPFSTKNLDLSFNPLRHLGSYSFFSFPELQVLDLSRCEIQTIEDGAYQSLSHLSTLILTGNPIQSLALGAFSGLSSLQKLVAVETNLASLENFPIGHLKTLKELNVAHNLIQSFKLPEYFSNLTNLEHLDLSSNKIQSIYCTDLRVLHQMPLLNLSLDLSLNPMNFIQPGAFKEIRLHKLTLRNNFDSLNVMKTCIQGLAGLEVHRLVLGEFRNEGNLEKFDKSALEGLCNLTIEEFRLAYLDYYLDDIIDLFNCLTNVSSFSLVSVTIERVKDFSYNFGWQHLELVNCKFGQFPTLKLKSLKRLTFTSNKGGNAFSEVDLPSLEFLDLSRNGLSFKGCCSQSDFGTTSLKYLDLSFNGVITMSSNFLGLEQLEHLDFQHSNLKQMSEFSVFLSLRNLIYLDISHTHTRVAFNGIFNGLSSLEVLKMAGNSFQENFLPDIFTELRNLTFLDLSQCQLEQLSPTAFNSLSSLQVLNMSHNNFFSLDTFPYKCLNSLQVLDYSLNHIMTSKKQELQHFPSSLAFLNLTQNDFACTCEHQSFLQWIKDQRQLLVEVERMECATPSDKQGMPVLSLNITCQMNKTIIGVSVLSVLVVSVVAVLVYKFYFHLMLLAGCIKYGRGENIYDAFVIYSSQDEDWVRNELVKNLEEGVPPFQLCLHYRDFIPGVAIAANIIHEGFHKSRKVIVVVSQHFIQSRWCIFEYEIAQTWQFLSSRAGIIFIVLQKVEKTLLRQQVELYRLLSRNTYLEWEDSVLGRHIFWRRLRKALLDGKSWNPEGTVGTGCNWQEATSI
# TLR4/MD-2, sequence (O00206 24-631 limits assumed): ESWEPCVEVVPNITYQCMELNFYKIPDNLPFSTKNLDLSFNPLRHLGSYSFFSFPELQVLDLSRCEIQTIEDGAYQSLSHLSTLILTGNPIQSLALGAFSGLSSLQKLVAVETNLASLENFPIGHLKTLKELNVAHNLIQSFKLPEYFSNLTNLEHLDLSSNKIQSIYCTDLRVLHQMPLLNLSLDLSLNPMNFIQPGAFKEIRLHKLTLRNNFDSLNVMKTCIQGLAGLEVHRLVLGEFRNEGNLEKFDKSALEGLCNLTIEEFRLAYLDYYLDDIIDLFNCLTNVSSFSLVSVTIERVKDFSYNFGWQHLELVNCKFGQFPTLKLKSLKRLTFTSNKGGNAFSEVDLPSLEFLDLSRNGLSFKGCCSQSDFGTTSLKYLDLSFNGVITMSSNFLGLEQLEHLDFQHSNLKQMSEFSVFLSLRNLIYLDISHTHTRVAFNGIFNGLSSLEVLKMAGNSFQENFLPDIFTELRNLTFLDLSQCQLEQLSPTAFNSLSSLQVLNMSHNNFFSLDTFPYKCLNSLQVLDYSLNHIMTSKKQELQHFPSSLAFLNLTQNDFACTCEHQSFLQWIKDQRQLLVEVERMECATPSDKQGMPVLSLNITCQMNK
# TLR4/MD-2, sequence (Q9Y6Y9 17-160 limits assumed): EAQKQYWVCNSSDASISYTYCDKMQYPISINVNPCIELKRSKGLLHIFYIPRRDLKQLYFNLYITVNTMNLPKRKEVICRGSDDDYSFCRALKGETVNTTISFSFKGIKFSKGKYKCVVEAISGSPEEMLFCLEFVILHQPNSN
# TLR4 (Homo sapiens, UniProt O00206), sequence (O00206 24-839): as the sequence (O00206 24-839, one chain of several) above
substance,measurement,setting,value
Polymyxin B [PMB],competitive displacement of prebound LPS on RAW 264.7 cells,[1],no competitive impact
same,elevation of blood urea nitrogen (BUN) level,[2]; [11],26.6%
same,elevation of serum creatinine level,[2]; [11],37.1%
same,increase of ALT level,[2]; [11],30.6%
same,increase of AST level,[2]; [11],17.8%
same,"kidney histology, in words",[2],notable kidney damage
same,cell survival rate,[3]; 50 μM peptide,30.6%
same,cell survival rate,[3]; 100 μM peptide,15.5%
same,reduction of endotoxin levels,"[4]; 1 mg/kg i.p., E. coli K1 5 × 10^6 CFU/mouse, 16 h later, n = 5",34.6%
same,ALT level reduced to,[4]; [12],19.4%
same,AST level reduced to,[4]; [12],25.7%
same,BUN level reduced to,[4]; [12],16.7%
same,"serum and lung tissue levels of TNF-α and IL-6, in words","[4]; 1 mg/kg, compared to E. coli K1–infected control mice, ELISA",significantly reduced
same,"lung tissue histology, in words","[4]; 1 mg/kg, hematoxylin and eosin, neutrophil infiltration",significantly protected against lung damage
RWKIFKKIEKVGRNVRDGIIKAGPAVAVVGQAATVVK-NH2 [Papiliocin],"change in creatinine level compared to the control, in words","[2]; 5 mg/kg/day for 5 d and 20 mg/kg twice per day for 3 d, i.p.",neither lower dose of PMB nor any dose of papiliocin induced any aberrant changes in creatine level
same,"kidney histology, in words",[2],did not show any signs of morphology changes in the kidneys
same,cell survival rate,[3]; 50 μM peptide,100%
same,cell survival rate,[3]; 100 μM peptide,78.0%
same,Kd,[5],3.7 µM
same,kon,"[5]; read-out: association rate, TLR4/MD-2 complex",3850 M⁻¹ s⁻¹
same,koff,"[5]; read-out: dissociation rate, TLR4/MD-2 complex",0.0141 s⁻¹
same,Kd,[6],0.41 µM
same,Kd,[7],1.1 µM
lipopolysaccharide [LPS],Kd,[8],8.7 µM
same,Kd,[9],14.1 µM
papiliocin (peptide),koff,[10],0.0141 s⁻¹
same,kon,[10],3850 M⁻¹ s⁻¹
papiliocin G23P (peptide),fold lower affinity compared to papiliocin,[10],100 fold
papiliocin P24G (peptide),fold lower affinity compared to papiliocin,[10],10 fold
